Assay outcomes from PubChem.
m5-HT2A agonist: mouse Htr2a agonists via beta-arrestin recruitment, primary screen, cell-based, luminescence | 5-hydroxytryptamine receptor 2A (Mus musculus), P35363 | CHO-K1 mHTR2A beta-arrestin complementation; percent of 30 µM serotonin response | activation, % at 7.6 µM | 0.66% of 360,000 active | AID 624169, 2012;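 active means activation above a run cutoff, the mean activation of all tested compounds plus 3 SD, cut at about 14% in these data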
TAAR1 agonist: human TAAR1 agonists, primary screen, Fluo-8 calcium fluorescence, CHO RD-HGA16 cells | activation, % at 3 µM | vehicle wells 0%, saturating PEA agonist 100% | AID 624467, 2012 | Trace amine-associated receptor 1 (Homo sapiens), Q96RJ0 | 0.99% of 360,000 active;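 active means activation above the mean activation of all test compounds in the run plus 3 SD, cut at about 38% in these data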
Target sequence (Q96RJ0 whole entry, looked up): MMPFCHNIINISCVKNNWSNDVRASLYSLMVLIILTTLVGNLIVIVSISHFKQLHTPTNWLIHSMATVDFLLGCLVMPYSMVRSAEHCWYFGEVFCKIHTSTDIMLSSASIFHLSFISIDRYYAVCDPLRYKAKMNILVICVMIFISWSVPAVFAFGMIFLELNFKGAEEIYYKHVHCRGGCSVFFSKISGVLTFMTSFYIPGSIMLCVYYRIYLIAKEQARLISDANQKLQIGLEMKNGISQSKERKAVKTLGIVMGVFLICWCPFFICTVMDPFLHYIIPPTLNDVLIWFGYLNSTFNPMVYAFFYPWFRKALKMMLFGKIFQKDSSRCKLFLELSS
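test system = CHO RD-HGA16 cells carrying human TAAR1 plus Gα16 | schedule = 17-24 h seeding, 75 min 37 °C dye, 30 min RT | compound dosing = 3 µM single concentration | control set = DMSO and PEA EC100 | replicates = n 1 | signal = Fluo-8 fluorescence, 5 s baseline then 140 s kinetic read | measure = percent activation vs PEA EC100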
M1 antag: human M1 muscarinic receptor antagonists, primary screen, CHO-K1 cells, Fluo-8 calcium fluorescence, 1536-well; CHO-K1 hM1, ACh EC80 antagonist; 1.3% of 360,000 active; AID 588852, 2011; Muscarinic acetylcholine receptor M1 (Homo sapiens), P11229; inhibition, % at 3 µM;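 active means percent inhibition above its own plate's cutoff, namely the mean of that plate's compound wells plus 3 SD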;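 further: peak over basal fluorescence ratio during 140 s after agonist addition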
TAAR1 antagonist: human TAAR1 antagonists, primary screen, Fluo-8 calcium fluorescence, CHO RD-HGA16 cells; Trace amine-associated receptor 1 (Homo sapiens), Q96RJ0; antagonist; inhibition, % at 3 µM; 1.5% of 360,000 active;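 active means inhibition above a per-plate cutoff, the mean inhibition of test compounds on that plate plus 3 SD, cut at about 49% in these data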
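System: RD-HGA16 CHO cells with stable hTAAR1 and Gα16 | Probe or stimulus: EC80 β-phenethylamine stimulus | Dosing: 3 µM, single point | Times: Dye loading 75 min at 37 °C, then 30 min room temperature | Measured by: Fluo-8 calcium-sensitive fluorescence | Read-out basis: % inhibition of agonist calcium response | Replicates: n of 1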
CHRM1 agonist: human M1 muscarinic receptor agonists, primary screen, Fluo-8 calcium fluorescence, CHO-K1 cells, HTS. 0.33% of 360,000 active. activation, % at 3 µM. CHO-K1 hM1, agonist mode; 0% DMSO, 100% acetylcholine EC100. AID 588814, 2011;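 active means activation above the run's mean compound activation plus 3 SD, cut at about 16% in these data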;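 further: peak over basal fluorescence ratio within a 140 s kinetic read after compound addition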
M1 PAM: human M1 muscarinic receptor positive allosteric modulators, primary screen, CHO-K1 cells, Fluo-8 calcium fluorescence, 1536-well | Muscarinic acetylcholine receptor M1 (Homo sapiens), P11229 | CHO-K1 hM1, ACh EC20; 0% = ACh EC20, 100% = maximal ACh | activation, % at 3 µM | 0.088% of 360,000 active; in the data active means activation above about 19%, passing the limit was not always enough
TAAR1 nonsel count: nonselective antagonists in TAAR1 counter-screen cells, counter-screen for hTAAR1 antagonist project, cell-based, fluorescence, calcium; shares compounds with TAAR1 antagonist; counterscreen cell line, antagonist mode; inhibition, % at 3 µM; 77% of 2,400 active; AID 651780, 2012; in the data active means inhibition above about 22%;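 further: CHO-Ga16 host cells stimulated with ATP at an EC80 level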
TAAR1 antag conf: human TAAR1 antagonists, retest of hits, confirmation, cell-based, fluorescence; shares compounds with TAAR1 antagonist; TAAR1-expressing cells, fluorescence antagonist read-out; inhibition, % at 3 µM; 40% of 2,400 active; AID 651785, 2012; in the data active means inhibition above about 49%;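 further: CHO-Ga16 host cells challenged with agonist PEA near its EC80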
Ga16 nonsel ag: calcium activation in Ga16-expressing cells, counter-screen for TAAR1 antagonist project, cell-based, fluorescence | shares compounds with TAAR1 antagonist | agonist counterscreen | activation, % at 3 µM | 18% of 2,400 active | AID 651953, 2012; in the data active means activation above about 12%
TAAR1 ag counter: TAAR1 activation by candidate antagonists – cell-based, fluorescence, counter-screen for TAAR1 antagonist project | shares compounds with TAAR1 antagonist | hTAAR1 cell line, agonist mode | activation, % at 3 µM | 2% of 2,400 active | AID 651955, 2012; in the data active means activation above about 37%;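 further: CHO cells stably expressing TAAR1 with calcium dye readout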
Hits are given with their value. Compounds with a hit are over-represented: about 3.9% of the library has one in this group of screens.

Cc1c([N+](=O)[O-])cc(C(=O)Nc2ccc(Cc3ccncc3)cc2)cc1[N+](=O)[O-] was read as m5-HT2A agonist inactive, TAAR1 agonist inactive, M1 antag inactive, TAAR1 antagonist 88, CHRM1 agonist inactive, M1 PAM inactive, TAAR1 nonsel count 31, TAAR1 antag conf 91, Ga16 nonsel ag inactive and TAAR1 ag counter inactive.
`Cc1noc(C)c1-c1ccc(C(=O)Nc2cccc(C(F)(F)F)c2)c2occc12` gave m5-HT2A agonist inactive, TAAR1 agonist inactive, M1 antag inactive, TAAR1 antagonist 52.8, CHRM1 agonist inactive, M1 PAM inactive, TAAR1 nonsel count inactive, TAAR1 antag conf inactive, Ga16 nonsel ag inactive and TAAR1 ag counter inactive.
Screening Cc1c(N(C)S(=O)(=O)c2ccc(Cl)c(C(=O)N3CCC(C(N)=O)CC3)c2)c(=O)n(-c2ccccc2)n1C returned m5-HT2A agonist inactive, TAAR1 agonist inactive, M1 antag inactive, TAAR1 antagonist inactive, CHRM1 agonist inactive and M1 PAM inactive.
For O=C(/C=C/c1cn(-c2ccccc2)nc1-c1cccs1)NCCN1CCOCC1 the results were m5-HT2A agonist inactive, TAAR1 agonist inactive, M1 antag inactive, TAAR1 antagonist 52.6, CHRM1 agonist inactive, M1 PAM inactive, TAAR1 nonsel count 27.9, TAAR1 antag conf inactive, Ga16 nonsel ag inactive and TAAR1 ag counter inactive.
O=c1c(=NNc2ccccc2Cl)c(=O)c2ccccc12 was read as m5-HT2A agonist inactive, TAAR1 agonist inactive, M1 antag inactive, TAAR1 antagonist inactive, CHRM1 agonist inactive and M1 PAM inactive.
O=C(Nc1cccc(C(F)(F)F)c1)c1ccc(-n2cncn2)nc1 was read as m5-HT2A agonist inactive, TAAR1 agonist inactive, M1 antag inactive, TAAR1 antagonist inactive, CHRM1 agonist inactive and M1 PAM inactive.
For Cc1cc2c(c(=O)n1Cc1ccccn1)C(c1ccc3c(c1)OCO3)C(C#N)=C(N)O2 (configuration not stated) the results were m5-HT2A agonist inactive, TAAR1 agonist inactive, M1 antag inactive, TAAR1 antagonist 106, CHRM1 agonist inactive, M1 PAM inactive, TAAR1 nonsel count inactive, TAAR1 antag conf inactive, Ga16 nonsel ag inactive and TAAR1 ag counter inactive.
For C[C@@H]1CN([C@@H](C)CO)C(=O)c2cc(NS(C)(=O)=O)ccc2O[C@@H]1CN(C)S(=O)(=O)c1ccccc1 the results were m5-HT2A agonist inactive, TAAR1 agonist inactive, M1 antag inactive, TAAR1 antagonist inactive, CHRM1 agonist inactive and M1 PAM inactive.
For Cc1ccc(OCC(=O)Nc2sc3c(c2C#N)CCC3)cc1 the results were m5-HT2A agonist inactive, TAAR1 agonist inactive, M1 antag inactive, TAAR1 antagonist 50.8, CHRM1 agonist inactive, M1 PAM inactive, TAAR1 nonsel count inactive, TAAR1 antag conf inactive, Ga16 nonsel ag inactive and TAAR1 ag counter inactive.
For COCCNC(=O)c1cc(-c2ccc(-c3ccccc3)cc2)nc2ccccc12 the results were m5-HT2A agonist inactive, TAAR1 agonist inactive, M1 antag inactive, TAAR1 antagonist 55, CHRM1 agonist inactive, M1 PAM inactive, TAAR1 nonsel count 25, TAAR1 antag conf inactive, Ga16 nonsel ag inactive and TAAR1 ag counter inactive.
Cc1cc(C)c(NC(=O)CCCN2CCN(C)CC2)c(C)c1 was read as m5-HT2A agonist inactive, TAAR1 agonist inactive, M1 antag inactive, TAAR1 antagonist inactive, CHRM1 agonist inactive and M1 PAM inactive.
O=C(Nc1cccnc1)c1ccc(COc2ccccc2Br)cc1 was read as m5-HT2A agonist inactive, TAAR1 agonist inactive, M1 antag inactive, TAAR1 antagonist 79, CHRM1 agonist inactive, M1 PAM inactive, TAAR1 nonsel count inactive, TAAR1 antag conf 60, Ga16 nonsel ag inactive and TAAR1 ag counter inactive.
For O=C(NCc1ccco1)c1cc(-c2cccnc2)nc2ccccc12 the results were m5-HT2A agonist inactive, TAAR1 agonist inactive, M1 antag inactive, TAAR1 antagonist inactive, CHRM1 agonist inactive and M1 PAM inactive.
`COc1ccc(CCNC(=O)CN(c2cc(OC)ccc2OC)S(=O)(=O)c2ccccc2)cc1` gave m5-HT2A agonist inactive, TAAR1 agonist inactive, M1 antag inactive, TAAR1 antagonist 49.5, CHRM1 agonist inactive, M1 PAM inactive, TAAR1 nonsel count 29.7, TAAR1 antag conf inactive, Ga16 nonsel ag inactive and TAAR1 ag counter inactive.
Fc1ccccc1-c1nc2nc3ccccc3nc2n1CC1CCCO1 (configuration not stated) was read as m5-HT2A agonist inactive, TAAR1 agonist inactive, M1 antag inactive, TAAR1 antagonist inactive, CHRM1 agonist inactive and M1 PAM inactive.
Screening O=C(NCCc1ccccc1)c1cccc2c1C(=O)c1ccc(N3CCOCC3)cc1S2(=O)=O returned m5-HT2A agonist inactive, TAAR1 agonist inactive, M1 antag inactive, TAAR1 antagonist 50.5, CHRM1 agonist inactive, M1 PAM inactive, TAAR1 nonsel count 23.8, TAAR1 antag conf inactive, Ga16 nonsel ag inactive and TAAR1 ag counter inactive.
Screening COc1cccc(N2C(=O)CN(Cc3ccc(OC)c(OC)c3)C2=S)c1 returned m5-HT2A agonist inactive, TAAR1 agonist inactive, M1 antag inactive, TAAR1 antagonist inactive, CHRM1 agonist inactive and M1 PAM inactive.
O=C(Nc1cccc(-c2ccc(F)cc2)c1)C1CCCN(C(=O)c2cscn2)C1 (configuration not stated) was read as m5-HT2A agonist inactive, TAAR1 agonist inactive, M1 antag inactive, TAAR1 antagonist inactive, CHRM1 agonist inactive and M1 PAM inactive.
COc1cccc(/C=N/NC(=O)c2cc(C34CC5CC(CC(C5)C3)C4)[nH]n2)c1 was read as m5-HT2A agonist inactive, TAAR1 agonist inactive, M1 antag inactive, TAAR1 antagonist 57, CHRM1 agonist inactive, M1 PAM inactive, TAAR1 nonsel count 23, TAAR1 antag conf inactive, Ga16 nonsel ag inactive and TAAR1 ag counter inactive.
